High-throughput results from PubChem.
V1aR counter = counter-screen for oxytocin receptor agonists: human V1a receptor agonists; hit rate 0.25% among 320,000; activation, % at 3 µM; AID 2797; P37288; CHO-V1R cells, Fluo-8 calcium fluorescence, agonist mode; 0% DMSO, 100% 3 nM vasopressin;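 active = activation above the mean activation of all tested compounds plus 3 SD, per screening run, cut at about 20% in these data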;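 also: signal is peak over basal fluorescence ratio across a 100 second FLIPR read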
OXTR ag = activates the human oxytocin receptor; P30559; CHO-OTR cells, Fluo-8 calcium fluorescence; normalized: DMSO 0%, oxytocin 100%; activation, % at 3 µM; hit rate 0.32% among 320,000; AID 2435;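 active = activation above the mean of all tested compounds plus 3 SD, cutoff set per screening run, cut at about 20% in these data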;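 also: peak over basal fluorescence ratio from a 100 s FLIPR kinetic read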
TRPML3 ag = activates the human TRPML3 channel; HEK293 TRPML3-YFP, Fluo-8 calcium fluorescence; 100% = the carbachol control signal; activation, % at 3 µM; hit rate 0.29% among 220,000; AID 1448;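 active = activation above its plate's cutoff, the mean activation of the plate's test wells plus 3 SD, cut at about 12% in these data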;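 also: 0% = DMSO only wells and 100% = carbachol wells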
Target sequence (Q8TDD5 whole entry, looked up): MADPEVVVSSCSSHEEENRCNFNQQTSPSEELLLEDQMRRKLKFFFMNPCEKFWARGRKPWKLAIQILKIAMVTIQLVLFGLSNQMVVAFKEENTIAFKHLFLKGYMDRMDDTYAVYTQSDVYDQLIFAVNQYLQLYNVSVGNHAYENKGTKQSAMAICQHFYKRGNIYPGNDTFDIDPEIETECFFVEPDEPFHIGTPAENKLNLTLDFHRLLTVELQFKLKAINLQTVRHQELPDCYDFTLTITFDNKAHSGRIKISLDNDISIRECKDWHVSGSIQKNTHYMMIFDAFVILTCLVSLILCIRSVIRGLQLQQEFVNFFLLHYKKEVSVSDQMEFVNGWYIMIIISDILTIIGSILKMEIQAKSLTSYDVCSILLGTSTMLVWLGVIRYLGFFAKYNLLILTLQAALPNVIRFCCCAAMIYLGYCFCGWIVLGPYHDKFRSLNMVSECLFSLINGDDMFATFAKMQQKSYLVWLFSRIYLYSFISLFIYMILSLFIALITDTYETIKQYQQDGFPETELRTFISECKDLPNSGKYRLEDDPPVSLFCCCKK
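system = HEK293 cells stably carrying human TRPML3-YFP | doses = one concentration, 3 µM nominal, 0.3% DMSO | timing = dye loading 1 h 37 °C then 30 min ambient, 125 s read | detection = Fluo-8 calcium dye fluorescence, ex 470-495, em 515-575 nm | benchmarks = high control carbachol 87 µM, low control DMSO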
zfTRPN1 agonist = zebrafish TRPN1 (NompC) channel agonism. HEK293 zebrafish TRPN1-YFP, Fluo-8 calcium fluorescence; 100% = response to 87 µM carbachol. activation, % at 3 µM. hit rate 0.18% among 220,000. AID 1424;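 active = activation above its plate's cutoff, the mean activation of test wells on that plate plus 3 SD, cut at about 19% in these data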;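 also: 0% = DMSO alone and 100% = 87 µM carbachol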
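Assay system: Zebrafish TRPN1-YFP in HEK293 cells | Incubation: Dye loading 1 h at 37 °C, then 30 min room temperature | Measured by: Kinetic Fluo-8 fluorescence, ex 470-495, em 515-575 nm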
OXTR potentiate = human OXTR potentiation; activation, % at 3 µM; AID 2445; hit rate 0.061% among 320,000; CHO-OTR cells, Fluo-8 calcium fluorescence, potentiator mode; 0% = oxytocin EC15, 100% = EC100;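 active = activation above that plate's cutoff, the mean activation of tested compounds plus 3 SD, cut at about 6.6% in these data, passing the limit was not always enough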;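 also: 100% uses oxytocin at 75 nM as the full agonist control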
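Assay system: CHO cell line stably expressing human OTR. Reagent: EC15 oxytocin agonist. Dosing: single dose, 3.0 µM nominal final compound concentration. Timing: compound 6 min at room temperature before oxytocin, 100 s read. Signal: kinetic Fluo-8 calcium fluorescence. Controls: oxytocin EC15 low and EC100 high.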
CRFR2-BP ag = agonists of human CRF-binding protein/CRF-R2 receptor complex; AID 588473; hit rate 0.46% among 350,000; HEK293 CRF-R2/CRF-BP, calcium dye fluorescence (FLIPR); percent of saturating CRF peptide response; activation, % at 13.2 µM;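 active = activation of at least 50%, plus an integration ratio under a set limit after plate pattern correction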;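 also: plate controls were neutral control wells without compound for no effect and CRF at EC100 for full effect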
The depositor's hits bear a star; / = no result shown. An excerpt weighted towards active compounds, which were near 0.85% of everything screened.

SMILES	V1aR counter	OXTR ag	TRPML3 ag	zfTRPN1 agonist	OXTR potentiate	CRFR2-BP ag
O=C1c2cccc3c(O)ccc(c23)C(=O)N1Cc1ccccc1	345*	302*	120*	146*	-22	248
COc1cccc(NC(=O)c2nnn(Cc3ccc(Br)cc3F)c2N)c1	29*	27*	6	13	-12	16
COC(=O)c1sc2cc([N+](=O)[O-])cc(SCC(C)C)c2c1N	8	7	2	4	-5	55*
Cc1cc(C)c2c(=O)n(CC(=O)Nc3ccc(Cl)cc3)sc2n1	30*	32*	5	11	-11	4
COc1ccc(-c2nc3c(c(=O)c4ccccc4n3C)c(=O)n2Cc2ccccc2)cc1	0	-2	0	0	-4	53*
Cc1ccc(C(=O)NNC(=S)NC(=O)c2ccccc2)cc1	96*	88*	/	/	-19	138*
COc1ccccc1C(=O)NNC1=C(C(=O)C(F)(F)F)CCC1	-1	-1	1	2	-3	62*
COc1ccc(C(=O)NNC(=S)NC(=O)c2ccc(F)cc2)cc1Br	76*	68*	/	/	-24	77*
CCc1ccc(-n2c(=S)sc3c(=O)n(-c4ccccc4C)c(SCC(=O)O)nc32)cc1	0	0	/	/	-10	-1
CCOC(=O)CC1C(=O)NCCN1c1nc2c(C)cccn2c(=O)c1/C=C1\SC(=S)N(CC(C)C)C1=O (configuration not stated)	/	/	12*	36*	/	/
CCOc1cc(/C=C(/C#N)C(=O)Nc2ccc(O)cc2)cc(Br)c1O	7	7	2	4	-14	96*
COc1nccnc1NS(=O)(=O)c1ccc(N)cc1	/	/	/	/	/	5
COC1c2ccccc2C(=O)N1CCc1ccc(Cl)cc1 (configuration not stated)	-1	-1	/	/	-4	0
CCCCCCNC(=O)C(C#N)c1nc2ccccc2nc1N1CCCC1 (configuration not stated)	-1	-1	0	-2	-17	182*
CC(C)N=C1NN=C(c2ccc(F)cc2)CS1	0	0	0	0	-4	-5
O=C(NCCCN1CCOCC1)C(=O)NCCc1ccccc1	-1	-1	1	-1	-3	0
COCC(=O)Nc1cc(Cl)ccc1C	0	0	0	1	-2	0
CC(C)N(Cc1ccccc1)C(=O)COC(=O)c1ccc(S(=O)(=O)N2CCOCC2)cc1	2	2	/	/	-8	-1
C=CCSc1nnc(C)c(/C=C/Nc2ccc(Cl)cc2)n1	7	5	0	0	-2	114*
O=Cc1c(N2CCN(CCO)CC2)nc2ccccn2c1=O	0	0	/	/	2	128*
O=C(O)c1ccc(N/N=C/C=C/c2ccc([N+](=O)[O-])o2)cc1	41*	29*	/	/	-8	38
C#CCOCCOCCOCCNc1nc(N2CCN(C(=O)CCCCCCCCCCNC(=O)[C@H]([C@@H](C)CC)n3cc(CCCCCN)nn3)CC2)nc(N2CCN(C(=O)CCCCCCCCCCNC(=O)[C@@H]([C@H](C)CC)n3cc(CCCCCN)nn3)CC2)n1	27*	19	/	/	-16	/
COc1ccc(C2=C/C(=C/c3cccnc3)C(=O)O2)cc1OC	6	3	1	0	-11	144*
CCOCCCNc1nc2c(C)cccn2c(=O)c1/C=C1\SC(=S)N(C(C)CC)C1=O (configuration not stated)	6	13	8	20*	-13	109*
N#Cc1c2nc3ccccc3nc2n2cc(NC(=O)c3ccc(F)cc3)ccc12	/	/	3	3	/	55*
SMILES	V1aR counter	OXTR ag	TRPML3 ag	zfTRPN1 agonist	OXTR potentiate	CRFR2-BP ag
N#Cc1c(Cl)nsc1NC(=O)c1ccccc1	12	16	21*	30*	-15	47
O=C1CCC(=O)N1c1ccccc1OS(=O)(=O)c1ccccc1	0	0	/	/	-4	-1
CC12CCC3C(CCC4CC(O)CCC43C)C1CC(O)C2 (configuration not stated)	/	/	/	/	/	10
O=C1c2cccc3c(N4CCCCC4)ccc(c23)C(=O)N1c1ccc(Cl)cn1	/	/	6	6	/	/
CCC(C(=O)OCc1csc(CC(=O)Nc2ccccc2C)n1)c1ccccc1 (configuration not stated)	1	-1	/	/	-4	1
O=C1NC(=S)SC1=Cc1cccs1	/	/	/	/	/	6
O=C(CNC(=O)c1ccc(F)cc1)N/N=C/c1cc(Br)ccc1OC(=O)/C=C/c1ccco1	0	0	0	2	-4	1
Cc1csc(=O)n1CCC(=O)OCC(=O)NCc1ccc(F)cc1	0	0	/	/	-16	-1
O=c1c(Cl)c2oc3ccccc3nc-2c2ccccc12	7	11	2	5	-11	207*
CCOc1cc(/C=N\NC(=O)C2C(=O)NCC2c2ccccc2)ccc1OC (configuration not stated)	1	1	1	1	-2	56*
CCOc1ccc(-c2c(C(=O)N/N=C(\C)c3ccccc3OC)nnn2-c2nonc2N)cc1	0	-1	/	/	-19	0
O=[N+]([O-])c1ccc(N/N=C/c2c[nH]c3ccccc23)cc1	24*	25*	9	10	-21	180*
Nc1ccc2c(c1)CC(=O)c1ccccc1S2	1	2	1	0	-3	-1
CC(C)=CCC[C@](C)(OC1OC(COC2OCC(O)C(O)C2O)C(O)C(O)C1O)C1CC[C@]2(C)C1C(O)CC1[C@@]3(C)CCC(O[C@@H]4O[C@H](CO)C(O)C(O)C4O[C@@H]4OC(CO)C(O)C(O)C4O)C(C)(C)C3CC[C@]12C (some centres not stated)	2	0	/	/	-5	-1
CC(Oc1cccc([N+](=O)[O-])c1)C(=O)NCCC1=CCCCC1 (configuration not stated)	-1	-2	/	/	-4	1
CCCCN(Cc1nc2ccccc2c(=O)[nH]1)C(=O)c1nn(C)c(=O)c2ccccc12	/	/	/	/	/	0
Cn1c(-c2ccc(C=O)s2)nc2c3ccccc3c3ccccc3c21	2	1	1	0	-8	112*
CCN1C(=O)c2cccc3c(N)ccc(c23)C1=O	104*	77*	/	/	-10	213
CCc1ccc(O)c(N=Cc2cccc(C)c2O)c1	-1	0	0	1	-8	1
Cc1ccc(S(=O)(=O)N(CC(=O)N2CCOCC2)c2ccccc2F)cc1	1	0	/	/	-7	1
Cc1ccc(NS(=O)(=O)c2c(C)nc3sccn3c2=O)cc1	1	3	/	/	-6	2
